Measured values reported in ChEMBL document CHEMBL1156634, “Synthesis of somatostatin analogues containing C-terminal adamantane and their antiproliferative properties” (2008).
Where a SMILES comes first, the peptide text is derived from it. Bridges are numbered along the chain shown (N, C = ends). [ ]: non-standard residue; d: D form.

Key:
Type in all cases: functional
A-431 [1] = assay: Antiproliferative activity against human A431 cells at 50 uM after 48 hrs by MTT assay; conditions: A-431, 48 h
Procedure, shortened: (§1)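 MTT read-out: mitochondrial dehydrogenase reduces MTT to formazan in viable cells, cells solubilized with DMSO, absorbance read at 540 nm on an ELISA reader. Cycloheximide and a reference peptide run as positive controls. Values given as % inhibition of cellular proliferation, mean ± SE.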

A-431 [2] = assay: Antiproliferative activity against human A431 cells at 10 uM after 48 hrs by MTT assay; conditions: A-431, 48 h; procedure, shortened: as §1
A-431 [3] = assay: Antiproliferative activity against human A431 cells at 25 uM after 48 hrs by MTT assay; conditions: A-431, 48 h; procedure, shortened: as §1
SW480 [4] = assay: Antiproliferative activity against human SW480 cells at 50 uM after 48 hrs by MTT assay; conditions: SW480, 48 h; procedure, shortened: as §1
SW480 [5] = assay: Antiproliferative activity against human SW480 cells at 10 uM after 48 hrs by MTT assay; conditions: SW480, 48 h; procedure, shortened: as §1
SW480 [6] = assay: Antiproliferative activity against human SW480 cells at 25 uM after 48 hrs by MTT assay; conditions: SW480, 48 h; procedure, shortened: as §1

| SMILES | inhibition at 50 µM (A-431 [1]) | inhibition at 10 µM (A-431 [2]) | inhibition at 25 µM (A-431 [3]) | inhibition at 50 µM (SW480 [4]) | inhibition at 10 µM (SW480 [5]) | inhibition at 25 µM (SW480 [6]) |
| --- | --- | --- | --- | --- | --- | --- |
| CC(C)(C)OC(=O)N[C@@H](Cc1ccc(O)cc1)C(=O)N[C@H](Cc1c[nH]c2ccccc12)C(=O)N[C@@H](CCCCNC(=O)OCc1ccccc1)C(=O)O | 2% | 0% | 0% | – | – | – |
| N[C@@H](Cc1ccc(O)cc1)C(=O)N[C@H](Cc1c[nH]c2ccccc12)C(=O)O | 11% | 0% | 8% | – | – | – |
| CC(C)(C)OC(=O)N[C@@H](Cc1ccc(O)cc1)C(=O)N[C@H](Cc1c[nH]c2ccccc12)C(=O)N[C@@H](CCCCNC(=O)OCc1ccccc1)C(=O)OCC1c2ccccc2-c2ccccc21 | 7% | 2% | 7% | – | – | – |
| N[C@@H](Cc1ccc(O)cc1)C(=O)N[C@H](Cc1c[nH]c2ccccc12)C(=O)N[C@@H](CCCCNC(=O)OCc1ccccc1)C(=O)O | 0% | 0% | 0% | – | – | – |
| C[C@@H]1C[C@@H]([C@H](O)CC2CC(=O)NC(=O)C2)C(=O)[C@@H](C)C1 [CYCLOHEXIMIDE] | 80% | 40% | 70% | 92% | 68% | 85% |
| C[C@@H](O)[C@H](NC(=O)[C@@H]1CSSC[C@H](NC(=O)[C@H](N)Cc2ccccc2)C(=O)N[C@@H](Cc2ccc(O)cc2)C(=O)N[C@H](Cc2c[nH]c3ccccc23)C(=O)N[C@@H](CCCCN)C(=O)N1)C(N)=O [TT-232] (H-[dF]CY[dW]KCT-NH2; disulfide 2-6) | 80% | 50% | 60% | 88% | 13% | 47% |
